{
  "source": "paper PMC5242172",
  "about": "(Pharmacology Research & Perspectives, 2016)",
  "key": {"[1]": {"molecular_target": "bovine heart mitochondrial complex I (Bos taurus, UniProt P03887+P17694+P42026)", "sequence (P03887 whole entry)": "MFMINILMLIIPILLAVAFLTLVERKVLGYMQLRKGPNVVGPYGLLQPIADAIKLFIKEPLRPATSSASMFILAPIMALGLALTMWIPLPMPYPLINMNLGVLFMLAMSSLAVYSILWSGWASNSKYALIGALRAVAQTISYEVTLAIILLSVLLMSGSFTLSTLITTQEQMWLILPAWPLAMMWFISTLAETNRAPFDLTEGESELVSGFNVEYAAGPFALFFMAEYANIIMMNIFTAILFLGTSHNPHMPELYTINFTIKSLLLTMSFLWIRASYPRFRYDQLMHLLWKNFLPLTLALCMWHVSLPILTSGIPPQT", "sequence (P42026 38-216)": "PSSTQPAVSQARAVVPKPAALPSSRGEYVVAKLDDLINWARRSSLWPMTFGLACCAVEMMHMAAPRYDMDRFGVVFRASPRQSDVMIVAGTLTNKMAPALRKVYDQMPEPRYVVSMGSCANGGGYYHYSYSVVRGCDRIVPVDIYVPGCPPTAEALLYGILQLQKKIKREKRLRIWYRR", "sequence (P17694 34-463)": "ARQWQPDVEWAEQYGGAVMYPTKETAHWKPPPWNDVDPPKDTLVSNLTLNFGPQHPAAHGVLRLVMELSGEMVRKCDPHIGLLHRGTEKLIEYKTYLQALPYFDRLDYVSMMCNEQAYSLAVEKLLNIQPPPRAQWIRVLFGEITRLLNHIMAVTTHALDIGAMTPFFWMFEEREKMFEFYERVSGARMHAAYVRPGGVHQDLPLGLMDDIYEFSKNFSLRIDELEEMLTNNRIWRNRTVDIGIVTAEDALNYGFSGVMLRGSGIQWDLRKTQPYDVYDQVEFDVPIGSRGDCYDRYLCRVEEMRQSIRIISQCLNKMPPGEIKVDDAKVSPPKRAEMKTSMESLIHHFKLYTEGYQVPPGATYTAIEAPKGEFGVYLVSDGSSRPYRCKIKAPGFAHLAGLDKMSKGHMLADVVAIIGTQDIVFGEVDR", "assay": "Complex I activity", "assay_type": "biochemical"}, "[2]": {"system": "NCI-H23 cells", "assay": "Cellular oxygen consumption rate", "assay_type": "cell-based, human", "settings": "NCI-H23, 1 h after drug"}, "[3]": {"system": "NCI-H23 cells", "assay": "Cellular ATP measurement", "assay_type": "cell-based, human", "settings": "NCI-H23, 6 h of treatment", "how_it_was_run": "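NCI-H23 cells in RPMI 1640 with 5% FBS were plated at 1–2 × 10^5 cells/mL and incubated overnight at 37°C, 5% CO2. Test compound diluted in medium was added for 6 h, with final DMSO below 1%. Lysis buffer and substrate were added, and luciferase-based luminescence was read. ATP was expressed as % of solvent-treated wells; mean ± SEM, n = 3.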"}, "[4]": {"system": "NCI-H23 cells", "assay": "Viable cell number", "assay_type": "cell-based, human", "settings": "NCI-H23, 6 h of treatment", "how_it_was_run": "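NCI-H23 cells were grown in RPMI 1640 with 5% FBS at 37°C, 5% CO2, and exposed to test compound (DMSO stocks 10 or 100 mmol/L) for 6 h. Viable cells were counted by trypan blue exclusion on an automated cell counter and expressed as % of nontreated control; mean ± SEM, n = 3.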"}, "[5]": {"system": "mitochondrial DNA-deficient (ρ0) NCI-H23 cells", "assay": "Growth of ρ0 versus ρ+ cells, sulforhodamine B assay", "assay_type": "cell-based, human", "settings": "NCI-H23 ρ0 vs ρ+, 48 h"}, "[6]": {"system": "xenograft tumors", "settings": "ref Kojima et al. 2014; cited from earlier work"}, "[7]": {"system": "panel of 39 human cancer cell lines (JFCR39)", "assay": "Growth inhibition profile, summary over the JFCR39 panel", "assay_type": "cell-based"}, "[8]": {"system": "mitochondrial complexes (complex II–V)", "assay": "Activities of OxPhos complexes II-V", "assay_type": "biochemical", "settings": "II + III, IV, V (Fig. S2)"}},
  "note": "Like-named read-outs stand apart in the source and are kept apart here.",
  "data": [
    {"smiles": "COc1cc2c(cc1OC)[C@@H]1C(=O)c3ccc4c(c3O[C@@H]1CO2)C=CC(C)(C)O4", "note": "[Deguelin, reference compound]", "values": [
      {"measurement": "IC50", "setting": "[1]", "value": 40, "unit": "nM"}
    ]},
    {"smiles": "C=C(C)[C@H]1Cc2c(ccc3c2O[C@@H]2COc4cc(OC)c(OC)cc4[C@@H]2C3=O)O1", "note": "[Rotenone, reference compound]", "values": [
      {"measurement": "effect on cellular oxygen consumption rate", "setting": "[2]", "value": "inhibited the oxygen consumption of NCI‐H23 cells in a dose‐dependent manner"}
    ]},
    {"smiles": "CCCCCCCCCCCC[C@@H](O)[C@H]1CC[C@H]([C@H](O)CCCCCCCCCCNC(=O)c2ccsc2)O1", "note": "[JCI-20679, N‐((R)‐11‐Hydroxy‐11‐{(2R,5R)‐5‐[(R)‐1‐hydroxytridecyl]tetrahydrofuran‐2‐yl}undecyl)thiophene‐3‐carboxamide]", "values": [
      {"measurement": "effect on intracellular ATP content", "setting": "[3]", "value": "ATP depletion by JCI‐20679 in a dose‐dependent manner"},
      {"measurement": "viable cell number", "setting": "[4]", "value": "hardly changed"},
      {"measurement": "sensitivity of ρ0 cells compared with ρ+ cells", "setting": "[5]", "value": "more resistant"},
      {"measurement": "effect on cellular oxygen consumption rate", "setting": "[2]", "value": "inhibited the oxygen consumption of NCI‐H23 cells in a dose‐dependent manner"},
      {"measurement": "antitumor activity in mouse xenograft models", "setting": "[6]", "value": "more potent antitumor activity than solamin"},
      {"measurement": "side effects in mouse xenograft models", "setting": "[6]", "value": "no severe side effects"},
      {"measurement": "GI50", "setting": "[7]; 48 h, read-out: MG-MID, the mean of log GI50 values for 39 cell lines (converted)", "value": 2750, "unit": "nM"},
      {"measurement": "GI50", "setting": "[7]; read-out: mean GI50 within the JFCR39 panel", "value": 2750, "unit": "nM"},
      {"measurement": "inhibition of mitochondrial complexes II–V", "setting": "[8]", "value": "None of the other mitochondrial complexes (complex II–V) were inhibited"},
      {"measurement": "IC50", "setting": "[1]", "value": 170, "unit": "nM"},
      {"measurement": "complex I inhibition, activity relative to rotenone", "setting": "[1]; ratio of IC50 values", "value": "seven times less activity than rotenone"},
      {"measurement": "complex I inhibition, times greater activity than phenformin", "setting": "[1]; ratio of IC50 values", "value": 6000, "unit": "times"},
      {"measurement": "complex I inhibition, times greater activity than solamin", "setting": "[1]; ratio of IC50 values", "value": 30, "unit": "times"}
    ]},
    {"smiles": "CN(C)c1cccc2c(S(=O)(=O)NCCCCCCCCC[C@@H](O)[C@H]3CC[C@H]([C@H](O)CCCCCCCCCCNC(=O)c4ccsc4)O3)cccc12", "note": "[JCI-13291, N‐[(R)‐11‐((2R,5R)‐5‐{(R)‐10‐[5‐(Dimethylamino)naphthalene‐1‐sulfonamido]‐1‐hydroxydecyl}tetrahydrofuran‐2‐yl)‐11‐hydroxyundecyl]thiophene‐3‐carboxamide]", "values": [
      {"measurement": "effect on intracellular ATP content", "setting": "[3]", "value": "depleted intracellular ATP content"},
      {"measurement": "effect on cellular oxygen consumption rate", "setting": "[2]", "value": "inhibited the aerobic aspiration of NCI‐H23 cells"}
    ]}
  ]
}
